Experimental data reported in ChEMBL document CHEMBL1137696, “Preparation and in vitro evaluation of benzylsulfanyl benzoxazole derivatives as potential antituberculosis agents” (2009).
Converted amounts (≈) assume the structure as drawn. The source made the active and inactive calls. The calls are words filed in the database; no cut-off is given here.

Columns and labels:
[1] = tested on: Mycobacterium tuberculosis; assay: Antimycobacterial activity against Mycobacterium tuberculosis CNCTC My 331/88 after 21 days by micromethod; type: functional; details: CNCTC My 331/88, 504 h
Summary of the method: (§1)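 MIC by micromethod in Šula semisynthetic medium. Compounds added as DMSO solutions at 1000, 500, 250, 125, 62, 32, 16, 8, 4 and 2 µmol/L. Incubated at 37 °C and read at 14 and 21 days. MIC taken as the lowest concentration that inhibited mycobacterial growth, expressed in µmol/L. INH run as standard. Strains from CNCTC.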

Mycobacterium kansasii [2] = assay: Antimycobacterial activity against Mycobacterium kansasii CNCTC My 235/80 after 21 days by micromethod; type: functional; details: CNCTC My 235/80, 504 h
Summary of the method: (§2)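 Micromethod MIC in Šula semisynthetic medium, with compounds added as DMSO solutions at 1000, 500, 250, 125, 62, 32, 16, 8, 4 and 2 µmol/L. Cultures were incubated at 37 °C, and M. kansasii was read at 7, 14 and 21 days. MIC is the lowest concentration at which mycobacterial growth was inhibited. INH served as standard. Strain 6509/96 was a clinical isolate.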

[3] = tested on: Mycobacterium tuberculosis; assay: Antimycobacterial activity against Mycobacterium tuberculosis CNCTC My 331/88 after 14 days by micromethod; type: functional; details: CNCTC My 331/88, 336 h; summary of the method: as §1
K562 = assay: Growth inhibition of human K562 cells; type: functional
Summary of the method: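 K-562 suspension cultures in microplates were exposed to 10 concentrations of compound. Each well was diluted 1:50 in CASYTON and counted with a CASY 1 electronic cell analyzer (150 µm aperture), using the mean of three successive 0.4 mL counts. GI50 is the point where the concentration-response curve of cell counts/mL relative to control crosses the 50% line.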

Mycobacterium avium [4] = assay: Antimycobacterial activity against Mycobacterium avium CNCTC My 330/88 after 14 days by micromethod; type: functional; details: CNCTC My 330/88, 336 h; summary of the method: as §1
Mycobacterium kansasii [5] = assay: Antimycobacterial activity against Mycobacterium kansasii 6509/96 after 14 days by micromethod; type: functional; details: 6509/96, 336 h; summary of the method: as §2
Mycobacterium kansasii [6] = assay: Antimycobacterial activity against Mycobacterium kansasii CNCTC My 235/80 after 14 days by micromethod; type: functional; details: CNCTC My 235/80, 336 h; summary of the method: as §2
Mycobacterium kansasii [7] = assay: Antimycobacterial activity against Mycobacterium kansasii CNCTC My 235/80 after 7 days by micromethod; type: functional; details: CNCTC My 235/80, 168 h; summary of the method: as §2
Mycobacterium kansasii [8] = assay: Antimycobacterial activity against Mycobacterium kansasii 6509/96 after 21 days by micromethod; type: functional; details: 6509/96, 504 h; summary of the method: as §2
Mycobacterium kansasii [9] = assay: Antimycobacterial activity against Mycobacterium kansasii 6509/96 after 7 days by micromethod; type: functional; details: 6509/96, 168 h; summary of the method: as §2
L929 = assay: Growth inhibition of mouse L929 cells; type: functional
Summary of the method: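 Antiproliferative assay on adherent L-929 monolayers exposed to 10 concentrations of compound. Cells were fixed with glutaraldehyde, stained with 0.05% methylene blue for 15 min, washed, and the dye eluted with 0.33 N HCl. OD was read at 630 nm, and GI50 is the concentration giving 50% growth inhibition.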

Mycobacterium avium [10] = assay: Antimycobacterial activity against Mycobacterium avium CNCTC My 330/88 after 21 days by micromethod; type: functional; details: CNCTC My 330/88, 504 h; summary of the method: as §1
HeLa = assay: Cytotoxicity against human HeLa cells; type: functional
Summary of the method: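 Adherent HeLa monolayers were incubated with 10 concentrations of compound, then glutaraldehyde-fixed and stained with 0.05% methylene blue for 15 min. After gentle washing, the stain was eluted with 0.33 N HCl and absorbance read at 630 nm. CC50 is the concentration causing 50% cytotoxic (lytic) effect.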

Tetranychus urticae [11] = assay: Insecticidal activity against glasshouse red spider mite larvae; type: functional, organism-based
Tetranychus urticae [12] = assay: Insecticidal activity against glasshouse red spider mite egg; type: functional

For O=[N+]([O-])c1ccc(CSc2nc3ccccc3o2)c([N+](=O)[O-])c1, the MIC [1] was 8 µM (≈ 2.65 µg/mL), the MIC (Mycobacterium kansasii [2]) was 4 µM (≈ 1.33 µg/mL) and the MIC [3] was 8 µM (≈ 2.65 µg/mL). The GI50 (K562) was 10.4 µg/mL (≈ 31.4 µM), the MIC (Mycobacterium avium [4]) was > 16 µM and the MIC (Mycobacterium kansasii [5]) was 8 µM (≈ 2.65 µg/mL). The MIC (Mycobacterium kansasii [6]) was 4 µM (≈ 1.33 µg/mL), the MIC (Mycobacterium kansasii [7]) was 4 µM (≈ 1.33 µg/mL) and the MIC (Mycobacterium kansasii [8]) was 8 µM (≈ 2.65 µg/mL). For the same compound, the MIC (Mycobacterium kansasii [9]) was 4 µM (≈ 1.33 µg/mL), the GI50 (L929) was > 50 µg/mL and the MIC (Mycobacterium avium [10]) was > 32 µM. The CC50 (HeLa) was 45.1 µg/mL (≈ 136 µM).
Compound O=[N+]([O-])c1cc(CSc2nc3ccccc3o2)cc([N+](=O)[O-])c1 has an MIC [1] of 8 µM (≈ 2.65 µg/mL), an MIC (Mycobacterium kansasii [2]) of 4 µM (≈ 1.33 µg/mL) and an MIC [3] of 8 µM (≈ 2.65 µg/mL). The GI50 (K562) was 9.2 µg/mL (≈ 27.8 µM), the MIC (Mycobacterium avium [4]) was > 16 µM and the MIC (Mycobacterium kansasii [5]) was 8 µM (≈ 2.65 µg/mL). It also gave an MIC (Mycobacterium kansasii [6]) of 4 µM (≈ 1.33 µg/mL), an MIC (Mycobacterium kansasii [7]) of 2 µM (≈ 0.663 µg/mL) and an MIC (Mycobacterium kansasii [8]) of 8 µM (≈ 2.65 µg/mL). For the same compound, the MIC (Mycobacterium kansasii [9]) was 4 µM (≈ 1.33 µg/mL), the GI50 (L929) was 22.4 µg/mL (≈ 67.6 µM) and the MIC (Mycobacterium avium [10]) was > 32 µM. The CC50 (HeLa) was > 50 µg/mL.
Clc1ccc(CSc2nc3ccccc3o2)cc1 was tested, and the MIC [1] was > 500 µM, the MIC (Mycobacterium kansasii [2]) was 125 µM (≈ 34.5 µg/mL) and the Activity (Tetranychus urticae [11]) was “Active”. The MIC [3] was 250 µM (≈ 68.9 µg/mL), the Activity (Tetranychus urticae [12]) was “Active” and the MIC (Mycobacterium avium [4]) was 62 µM (≈ 17.1 µg/mL). The MIC (Mycobacterium kansasii [5]) was 62 µM (≈ 17.1 µg/mL), the MIC (Mycobacterium kansasii [6]) was 62 µM (≈ 17.1 µg/mL) and the MIC (Mycobacterium kansasii [7]) was 32 µM (≈ 8.82 µg/mL). It also gave an MIC (Mycobacterium kansasii [8]) of 125 µM (≈ 34.5 µg/mL), an MIC (Mycobacterium kansasii [9]) of 32 µM (≈ 8.82 µg/mL) and an MIC (Mycobacterium avium [10]) of 62 µM (≈ 17.1 µg/mL).
